Measurements as given in ChEMBL document CHEMBL4196133, “NF-κB and Angiogenesis Inhibitors from the Aerial Parts of Chresta martii” (J Nat Prod, 2018).
pIC50: −log10 of the molar value. Active and inactive are the calls of the source. The calls are words filed in the database; no cut-off is given here.

Experiments:
[1] = Inhibition of TNFalpha-stimulated NF-kappaB (unknown origin) expressed in HEK293 cells incubated for 30 mins followed by TNFalpha stimulation for 4 hrs by luciferase reporter gene based luminescence assay; format: cell-based; settings: Homo sapiens
HUVEC [2] = assay: Antiangiogenic activity in HUVEC assessed as decrease in VEGF-induced extremities at 1 ug/ml after 3 days; format: functional, cell-based; settings: Homo sapiens
Outline: (§1)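 HUVECs seeded on Cytodex 3 beads (400 cells/bead, 4 h at 37 °C with shaking, then 24 h), embedded in fibrin gel (fibrinogen 2.5 mg/mL, aprotinin 0.15 U/mL, thrombin) with VEGF; EGM-2 with VEGF 5 ng/mL, NHDF overlaid. Compound added after 1 h, medium renewed at 24 h then every 48 h. Imaged at 4× day 4; sprout network quantified by Angiogenesis Analyzer; ≥18 spheres, mean ± SEM, one-way ANOVA/Dunnett.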

HUVEC [3] = assay: Antiangiogenic activity in HUVEC assessed as decrease in VEGF-induced number of total capillary length at 1 ug/ml after 3 days; format: functional, cell-based; settings: Homo sapiens; outline: as §1
HUVEC [4] = assay: Antiangiogenic activity in HUVEC assessed as decrease in VEGF-induced anchorage junctions at 1 ug/ml after 3 days; format: functional, cell-based; settings: Homo sapiens; outline: as §1
HUVEC [5] = assay: Antiangiogenic activity in HUVEC assessed as decrease in VEGF-induced segments at 1 ug/ml after 3 days; format: functional, cell-based; settings: Homo sapiens; outline: as §1
HUVEC [6] = assay: Cytotoxicity against HUVEC at 1 ug/ml after 24 hrs by MTT assay; format: cell-based; settings: human
Outline: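 HUVECs (1.0 × 10^4/well) in EBM2 with 0.5% FBS, settled overnight at 37 °C, 5% CO2; compound at 1 μg/mL for 24 h. MTT added for 4 h at 37 °C, formazan dissolved in DMSO, absorbance read at 595 nm.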

Structure (SMILES)	pIC50 [1]	Activity (HUVEC [2])	Activity (HUVEC [3])	Activity (HUVEC [4])	Activity (HUVEC [5])	Activity (HUVEC [6])
CC(=O)O[C@@H]1C[C@@](C)(OC(C)=O)C(=O)CC[C@@]2(C)O[C@@H]2C2OC(=O)C(CO)=C21 (some centres not stated)	5.62	Active	Active	Active	Active	Non-Toxic
CCC(=O)O[C@H]1C[C@@](C)(OC(C)=O)C(=O)CC[C@@]2(C)O[C@H]2[C@H]2OC(=O)C(COC(C)=O)=C12	5.29	–	–	–	–	Non-Toxic
COc1ccc(-c2cc(=O)c3c(O)cc(O)cc3o2)cc1OC	–	–	–	–	–	Non-Toxic
CC(=O)OCC1=C2[C@@H](OC(C)=O)C[C@@](C)(OC(C)=O)C(=O)CC[C@@]3(C)O[C@H]3[C@H]2OC1=O	5.19	Active	Active	Active	Active	Non-Toxic
CC(=O)OCC1=C2[C@@H](O)C[C@@](C)(OC(C)=O)C(=O)CC[C@@]3(C)O[C@H]3[C@H]2OC1=O	5.11	–	–	–	–	Non-Toxic
CC(=O)OCC1=C2[C@@H](OC(C)=O)C[C@@](C)(OC(C)=O)[C@@]3(O)CC[C@@](C)(O)[C@H](OC(C)=O)[C@@]23OC1=O	4.87	–	–	–	–	–

The remaining compounds from weak to strong by pIC50 [1], led by results:

pIC50 [1]	Structure (SMILES)	Activity (HUVEC [2])	Activity (HUVEC [3])	Activity (HUVEC [4])	Activity (HUVEC [5])	Activity (HUVEC [6])
5.66	C[C@@]12/C=C3\OC(=O)C(CO)=C3[C@@H](O)C[C@@](C)(O)[C@@](O)(CC1)O2	Active	Active	Active	Active	Non-Toxic
5.74	CC(=O)OCC1=C2/C(=C/[C@]3(C)CC[C@@](O)(O3)[C@@](C)(O)C[C@H]2OC(C)=O)OC1=O	Active	Active	Active	Active	Non-Toxic
6.15	CC(=O)OCC1=C2/C(=C/[C@]3(C)CC[C@@](O)(O3)[C@](C)(O)C[C@@H]2O)OC1=O	Active	Active	Active	Active	Non-Toxic
6.15	C=C1C(=O)O[C@H]2[C@@H]1CC/C(C)=C\CC[C@@]1(C)O[C@@H]21	–	–	–	–	–
